Laboratory results from ChEMBL document CHEMBL2346629, “Discovery and characterization of novel allosteric FAK inhibitors” (Eur J Med Chem, 2013).

How the values were obtained:
[1] = molecular target: Ribosomal protein S6 kinase beta-1 (Homo sapiens) (UniProt P23443); test: Inhibition of P70S6K (unknown origin) using [gamma-33P]ATP assessed as residual activity at 3 uM
[2] = molecular target: Serine/threonine-protein kinase Nek6 (Homo sapiens) (UniProt Q9HC98); test: Inhibition of NEK6 (unknown origin) using [gamma-33P]ATP assessed as residual activity at 3 uM
[3] = molecular target: Serine/threonine-protein kinase 3 (Homo sapiens) (UniProt Q13188); test: Inhibition of MST2 (unknown origin) using [gamma-33P]ATP assessed as residual activity at 3 uM
[4] = molecular target: Serine/threonine-protein kinase 4 (Homo sapiens) (UniProt Q13043); test: Inhibition of MST1 (unknown origin) using [gamma-33P]ATP assessed as residual activity at 3 uM
[5] = molecular target: Serine/threonine-protein kinase MRCK beta (Homo sapiens) (UniProt Q9Y5S2); test: Inhibition of MRCKB (unknown origin) using [gamma-33P]ATP assessed as residual activity at 3 uM
[6] = molecular target: Myosin light chain kinase, smooth muscle (Homo sapiens, UniProt Q15746); test: Inhibition of MLCK (unknown origin) using [gamma-33P]ATP assessed as residual activity at 3 uM
Outline: (§1)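 Contract radiometric panel screen of 288 kinases (261 wild-type, 27 mutant). Inhibition was read by [gamma-33P]ATP radioactivity incorporation.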

[7] = molecular target: Maternal embryonic leucine zipper kinase (Homo sapiens) (UniProt Q14680); test: Inhibition of MELK (unknown origin) using [gamma-33P]ATP assessed as residual activity at 3 uM; outline: as §1
[8] = molecular target: Serine/threonine-protein kinase MARK1 (Homo sapiens) (UniProt Q9P0L2); test: Inhibition of MARK1 (unknown origin) using [gamma-33P]ATP assessed as residual activity at 3 uM; outline: as §1
[9] = molecular target: Casein kinase I isoform gamma-1 (Homo sapiens) (UniProt Q9HCP0); test: Inhibition of CK1g1(unknown origin) using [gamma-33P]ATP assessed as residual activity at 3 uM
Outline: (§2)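 Reaction Biology HotSpot radiometric profiling panel of 288 kinases (261 wild-type, 27 mutant). Kinase activity was read out by incorporation of [γ-33P]ATP.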

[10] = molecular target: CDK6/cyclin D1 (Homo sapiens) (UniProt P24385+Q00534); test: Inhibition of CDK6/cyclin D1 (unknown origin) using [gamma-33P]ATP assessed as residual activity at 3 uM; format: protein-complex assay
Outline: (§3)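 Radiometric profiling across 288 kinases (261 wild-type, 27 mutant), run as an outsourced service. Inhibition read out as [gamma-33P]ATP incorporation into substrate.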

[11] = molecular target: Cyclin-dependent kinase 2/cyclin E1 (Homo sapiens) (UniProt P24864+P24941); test: Inhibition of CDK2/cyclinE (unknown origin) using [gamma-33P]ATP assessed as residual activity at 3 uM; format: protein-complex assay; outline: as §3
[12] = molecular target: Cyclin-dependent kinase 2/cyclin A (Homo sapiens) (UniProt P24941+P20248+P78396); test: Inhibition of CDK2/cyclinA (unknown origin) using [gamma-33P]ATP assessed as residual activity at 3 uM; format: protein-complex assay; outline: as §3
[13] = molecular target: Calcium/calmodulin-dependent protein kinase type IV (Homo sapiens) (UniProt Q16566); test: Inhibition of CAMK4 (unknown origin) using [gamma-33P]ATP assessed as residual activity at 3 uM; outline: as §3
[14] = molecular target: Calcium/calmodulin-dependent protein kinase type II subunit alpha (Homo sapiens) (UniProt Q9UQM7); test: Inhibition of CAMK2a (unknown origin) using [gamma-33P]ATP assessed as residual activity at 3 uM; outline: as §3
[15] = system: Receptor-type tyrosine-protein kinase FLT3 (Homo sapiens), P36888 [D835Y]; test: Inhibition of FLT3 D835Y mutant (unknown origin) using [gamma-33P]ATP assessed as residual activity at 3 uM
Outline: (§4)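 Radiometric kinase profiling service covering 288 kinases (261 wild-type, 27 mutant). Inhibition was read as incorporation from [γ-³³P]ATP.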

[16] = system: Epidermal growth factor receptor (Homo sapiens), P00533 [L858R]; test: Inhibition of EGFR L858R mutant (unknown origin) using [gamma-33P]ATP assessed as residual activity at 3 uM; format: protein assay; outline: as §2
[17] = system: Mast/stem cell growth factor receptor Kit (Homo sapiens), P10721 [D816V]; test: Inhibition of c-Kit D816V mutant (unknown origin) using [gamma-33P]ATP assessed as residual activity at 3 uM
[18] = system: Mast/stem cell growth factor receptor Kit (Homo sapiens), P10721 [D816H]; test: Inhibition of c-Kit D816H mutant (unknown origin) using [gamma-33P]ATP assessed as residual activity at 3 uM
[19] = molecular target: Death-associated protein kinase 3 (Homo sapiens) (UniProt O43293); test: Inhibition of ZIPK (unknown origin) using [gamma-33P]ATP assessed as residual activity at 3 uM
[20] = molecular target: Mitogen-activated protein kinase kinase kinase 20 (Homo sapiens) (UniProt Q9NYL2); test: Inhibition of ZAK (unknown origin) using [gamma-33P]ATP assessed as residual activity at 3 uM
[21] = molecular target: Testis-specific serine/threonine-protein kinase 2 (Homo sapiens) (UniProt Q96PF2); test: Inhibition of TSSK2 (unknown origin) using [gamma-33P]ATP assessed as residual activity at 3 uM
[22] = molecular target: Homeodomain-interacting protein kinase 2 (Homo sapiens) (UniProt Q9H2X6); test: Inhibition of HIPK2 (unknown origin) using [gamma-33P]ATP assessed as residual activity at 3 uM; outline: as §4
[23] = molecular target: Tyrosine-protein kinase HCK (Homo sapiens) (UniProt P08631); test: Inhibition of HCK (unknown origin) using [gamma-33P]ATP assessed as residual activity at 3 uM; outline: as §4
[24] = molecular target: G protein-coupled receptor kinase 6 (Homo sapiens) (UniProt P43250); test: Inhibition of GRK6 (unknown origin) using [gamma-33P]ATP assessed as residual activity at 3 uM; outline: as §4
[25] = molecular target: Receptor-type tyrosine-protein kinase FLT3 (Homo sapiens) (UniProt P36888); test: Inhibition of FLT3 (unknown origin) using [gamma-33P]ATP assessed as residual activity at 3 uM; outline: as §4
[26] = molecular target: Fibroblast growth factor receptor 4 (Homo sapiens) (UniProt P22455); test: Inhibition of FGFR4 (unknown origin) using [gamma-33P]ATP assessed as residual activity at 3 uM; outline: as §2
[27] = molecular target: Tyrosine-protein kinase Fer (Homo sapiens) (UniProt P16591); test: Inhibition of FER (unknown origin) using [gamma-33P]ATP assessed as residual activity at 3 uM; outline: as §2
[28] = molecular target: Ephrin type-B receptor 2 (Homo sapiens) (UniProt P29323); test: Inhibition of EPHB2 (unknown origin) using [gamma-33P]ATP assessed as residual activity at 3 uM; outline: as §2
[29] = molecular target: Serine/threonine-protein kinase D3 (Homo sapiens) (UniProt O94806); test: Inhibition of PRKD3 (unknown origin) using [gamma-33P]ATP assessed as residual activity at 3 uM
[30] = molecular target: Dual specificity tyrosine-phosphorylation-regulated kinase 4 (Homo sapiens) (UniProt Q9NR20); test: Inhibition of DYRK4 (unknown origin) using [gamma-33P]ATP assessed as residual activity at 3 uM; outline: as §2
[31] = molecular target: Proto-oncogene tyrosine-protein kinase Src (Homo sapiens) (UniProt P12931); test: Inhibition of c-Src (unknown origin) using [gamma-33P]ATP assessed as residual activity at 3 uM

Sequence of Serine/threonine-protein kinase Nek6 (Homo sapiens) (Q9HC98 whole entry): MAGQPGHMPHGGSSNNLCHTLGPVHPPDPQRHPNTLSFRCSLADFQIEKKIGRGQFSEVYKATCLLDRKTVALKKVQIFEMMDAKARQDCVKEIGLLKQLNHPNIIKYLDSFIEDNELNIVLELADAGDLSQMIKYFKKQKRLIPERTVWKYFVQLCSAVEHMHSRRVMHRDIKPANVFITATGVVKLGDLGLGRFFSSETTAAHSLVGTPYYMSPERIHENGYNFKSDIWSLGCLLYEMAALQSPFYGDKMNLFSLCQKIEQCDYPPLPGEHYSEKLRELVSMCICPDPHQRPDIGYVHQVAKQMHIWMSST
Sequence of Serine/threonine-protein kinase D3 (Homo sapiens) (O94806 whole entry): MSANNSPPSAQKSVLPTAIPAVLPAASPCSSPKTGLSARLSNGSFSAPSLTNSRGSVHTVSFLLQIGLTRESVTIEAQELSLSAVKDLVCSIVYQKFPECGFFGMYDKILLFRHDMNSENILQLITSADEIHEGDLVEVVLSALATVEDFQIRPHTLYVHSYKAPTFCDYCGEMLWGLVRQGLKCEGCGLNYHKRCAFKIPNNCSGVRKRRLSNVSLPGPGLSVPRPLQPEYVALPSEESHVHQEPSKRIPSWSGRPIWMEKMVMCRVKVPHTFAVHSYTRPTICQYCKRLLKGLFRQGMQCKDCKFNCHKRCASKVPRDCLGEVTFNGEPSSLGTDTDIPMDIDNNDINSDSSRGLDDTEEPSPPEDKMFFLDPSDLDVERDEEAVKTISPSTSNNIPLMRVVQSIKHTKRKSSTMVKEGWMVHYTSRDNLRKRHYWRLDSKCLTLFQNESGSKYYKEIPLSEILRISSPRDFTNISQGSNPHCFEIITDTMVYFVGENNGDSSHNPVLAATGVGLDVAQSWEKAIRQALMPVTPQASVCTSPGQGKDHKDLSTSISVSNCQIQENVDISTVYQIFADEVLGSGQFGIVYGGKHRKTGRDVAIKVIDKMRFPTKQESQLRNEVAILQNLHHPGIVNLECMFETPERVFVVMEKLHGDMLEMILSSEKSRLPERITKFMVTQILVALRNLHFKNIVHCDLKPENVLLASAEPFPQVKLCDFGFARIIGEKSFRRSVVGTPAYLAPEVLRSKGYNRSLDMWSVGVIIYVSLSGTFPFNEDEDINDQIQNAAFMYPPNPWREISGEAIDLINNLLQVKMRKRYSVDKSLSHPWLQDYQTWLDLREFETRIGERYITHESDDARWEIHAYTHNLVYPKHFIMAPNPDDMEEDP
Sequence of Ribosomal protein S6 kinase beta-1 (Homo sapiens) (P23443 whole entry, looked up): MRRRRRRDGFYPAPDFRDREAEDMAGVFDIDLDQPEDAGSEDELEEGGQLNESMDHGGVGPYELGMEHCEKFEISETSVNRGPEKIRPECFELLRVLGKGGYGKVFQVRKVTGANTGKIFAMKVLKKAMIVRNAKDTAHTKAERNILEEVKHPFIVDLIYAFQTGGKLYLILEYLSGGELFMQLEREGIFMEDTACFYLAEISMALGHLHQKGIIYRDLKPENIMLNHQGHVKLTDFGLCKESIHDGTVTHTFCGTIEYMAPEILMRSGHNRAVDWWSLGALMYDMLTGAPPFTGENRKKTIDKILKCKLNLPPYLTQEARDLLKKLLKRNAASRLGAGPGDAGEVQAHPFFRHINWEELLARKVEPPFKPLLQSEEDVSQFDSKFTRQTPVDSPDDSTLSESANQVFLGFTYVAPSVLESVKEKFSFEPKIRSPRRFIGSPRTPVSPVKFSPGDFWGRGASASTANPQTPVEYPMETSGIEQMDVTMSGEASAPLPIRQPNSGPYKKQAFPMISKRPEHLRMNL
Sequence of Calcium/calmodulin-dependent protein kinase type II subunit alpha (Homo sapiens) (Q9UQM7 whole entry): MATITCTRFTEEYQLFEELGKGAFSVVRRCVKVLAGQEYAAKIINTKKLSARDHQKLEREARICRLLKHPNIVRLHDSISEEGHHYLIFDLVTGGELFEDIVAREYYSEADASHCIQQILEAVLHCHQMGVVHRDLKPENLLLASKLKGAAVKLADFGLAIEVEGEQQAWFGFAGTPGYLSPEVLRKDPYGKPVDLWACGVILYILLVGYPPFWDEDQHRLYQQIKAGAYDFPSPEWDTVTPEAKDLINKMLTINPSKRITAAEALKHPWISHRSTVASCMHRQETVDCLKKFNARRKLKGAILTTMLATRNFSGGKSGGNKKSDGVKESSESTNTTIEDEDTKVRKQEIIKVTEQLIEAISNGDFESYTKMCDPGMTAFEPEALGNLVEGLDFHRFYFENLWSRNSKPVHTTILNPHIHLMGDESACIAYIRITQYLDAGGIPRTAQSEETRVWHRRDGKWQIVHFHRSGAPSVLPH
Sequence of Cyclin-dependent kinase 2/cyclin A (Homo sapiens) (P20248 whole entry, looked up, other chains not shown): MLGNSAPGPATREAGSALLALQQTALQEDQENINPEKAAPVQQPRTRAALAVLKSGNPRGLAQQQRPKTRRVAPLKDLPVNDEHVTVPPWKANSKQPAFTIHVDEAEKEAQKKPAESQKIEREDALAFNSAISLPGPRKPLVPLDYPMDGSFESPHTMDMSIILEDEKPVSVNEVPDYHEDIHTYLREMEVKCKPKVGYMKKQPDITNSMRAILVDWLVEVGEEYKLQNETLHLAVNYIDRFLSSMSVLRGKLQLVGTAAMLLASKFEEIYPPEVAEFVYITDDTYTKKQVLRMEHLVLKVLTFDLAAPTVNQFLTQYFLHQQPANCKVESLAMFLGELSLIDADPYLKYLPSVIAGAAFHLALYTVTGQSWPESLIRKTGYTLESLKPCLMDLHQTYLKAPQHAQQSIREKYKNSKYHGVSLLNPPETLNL
Sequence of Cyclin-dependent kinase 2/cyclin A (Homo sapiens) (P78396 whole entry, looked up, other chains not shown): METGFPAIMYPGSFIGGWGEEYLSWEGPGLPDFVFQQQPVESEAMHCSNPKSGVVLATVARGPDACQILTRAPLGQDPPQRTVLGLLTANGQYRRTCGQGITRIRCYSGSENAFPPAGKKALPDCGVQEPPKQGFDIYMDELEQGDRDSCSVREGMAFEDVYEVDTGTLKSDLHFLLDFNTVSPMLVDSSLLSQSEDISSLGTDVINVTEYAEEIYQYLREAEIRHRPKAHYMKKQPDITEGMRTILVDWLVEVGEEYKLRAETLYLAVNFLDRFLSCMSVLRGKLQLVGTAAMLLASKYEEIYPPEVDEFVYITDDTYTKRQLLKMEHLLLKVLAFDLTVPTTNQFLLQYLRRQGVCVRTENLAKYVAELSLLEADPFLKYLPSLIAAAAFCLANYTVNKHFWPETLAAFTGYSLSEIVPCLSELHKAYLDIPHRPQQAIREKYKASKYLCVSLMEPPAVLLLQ
Sequence of Mast/stem cell growth factor receptor Kit (Homo sapiens), P10721 [D816V] (P10721 whole entry D816V): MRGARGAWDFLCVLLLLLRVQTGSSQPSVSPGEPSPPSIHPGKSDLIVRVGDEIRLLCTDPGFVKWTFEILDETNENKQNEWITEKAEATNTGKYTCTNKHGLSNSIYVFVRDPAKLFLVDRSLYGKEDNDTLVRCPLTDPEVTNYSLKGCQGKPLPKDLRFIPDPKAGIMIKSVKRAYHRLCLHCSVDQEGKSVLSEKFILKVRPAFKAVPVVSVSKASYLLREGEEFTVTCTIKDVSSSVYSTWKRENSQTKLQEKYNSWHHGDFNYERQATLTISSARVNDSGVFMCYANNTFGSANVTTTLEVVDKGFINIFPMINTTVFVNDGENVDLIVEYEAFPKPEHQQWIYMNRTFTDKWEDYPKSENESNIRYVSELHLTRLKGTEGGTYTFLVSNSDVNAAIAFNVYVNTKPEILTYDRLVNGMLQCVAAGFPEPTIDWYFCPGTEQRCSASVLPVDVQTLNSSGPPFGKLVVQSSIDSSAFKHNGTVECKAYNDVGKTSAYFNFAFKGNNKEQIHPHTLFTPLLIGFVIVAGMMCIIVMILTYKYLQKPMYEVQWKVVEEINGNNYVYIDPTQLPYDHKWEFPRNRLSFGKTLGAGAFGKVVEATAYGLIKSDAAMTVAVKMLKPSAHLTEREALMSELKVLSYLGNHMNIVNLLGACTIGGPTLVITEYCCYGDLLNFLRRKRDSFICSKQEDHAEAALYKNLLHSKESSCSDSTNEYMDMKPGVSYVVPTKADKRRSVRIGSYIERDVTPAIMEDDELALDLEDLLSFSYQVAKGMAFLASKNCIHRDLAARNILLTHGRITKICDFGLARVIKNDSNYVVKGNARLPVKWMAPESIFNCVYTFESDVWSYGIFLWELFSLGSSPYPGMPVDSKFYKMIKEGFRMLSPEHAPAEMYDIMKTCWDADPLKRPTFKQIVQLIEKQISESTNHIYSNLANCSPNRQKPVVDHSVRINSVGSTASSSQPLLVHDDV
Sequence of Tyrosine-protein kinase HCK (Homo sapiens) (P08631 2-526 limits assumed): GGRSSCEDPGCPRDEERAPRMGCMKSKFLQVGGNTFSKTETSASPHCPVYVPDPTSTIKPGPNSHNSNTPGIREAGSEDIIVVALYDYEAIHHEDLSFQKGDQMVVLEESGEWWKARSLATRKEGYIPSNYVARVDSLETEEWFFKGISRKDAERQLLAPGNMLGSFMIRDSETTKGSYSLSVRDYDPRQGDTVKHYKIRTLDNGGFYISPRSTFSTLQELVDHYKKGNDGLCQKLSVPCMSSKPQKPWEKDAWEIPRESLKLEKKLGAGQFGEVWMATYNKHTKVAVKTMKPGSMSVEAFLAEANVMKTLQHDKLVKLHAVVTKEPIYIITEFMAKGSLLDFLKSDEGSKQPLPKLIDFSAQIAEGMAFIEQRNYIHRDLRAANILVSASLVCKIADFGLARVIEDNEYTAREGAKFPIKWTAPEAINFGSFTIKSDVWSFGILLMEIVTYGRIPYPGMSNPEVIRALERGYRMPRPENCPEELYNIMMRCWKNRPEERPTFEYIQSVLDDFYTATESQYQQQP
Sequence of Testis-specific serine/threonine-protein kinase 2 (Homo sapiens) (Q96PF2 whole entry): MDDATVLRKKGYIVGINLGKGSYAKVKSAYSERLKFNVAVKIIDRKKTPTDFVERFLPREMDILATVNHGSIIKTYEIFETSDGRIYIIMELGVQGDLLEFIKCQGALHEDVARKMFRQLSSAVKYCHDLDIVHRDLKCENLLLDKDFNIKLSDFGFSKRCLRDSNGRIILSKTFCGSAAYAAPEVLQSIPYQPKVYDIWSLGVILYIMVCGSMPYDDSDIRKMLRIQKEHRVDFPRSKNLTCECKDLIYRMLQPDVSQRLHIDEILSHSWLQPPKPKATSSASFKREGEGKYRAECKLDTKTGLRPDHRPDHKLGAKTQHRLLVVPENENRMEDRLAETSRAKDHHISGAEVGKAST

Activity [1]: 95%
Activity [2]: 94%
Activity [3]: 78%
Activity [4]: 87%
Activity [5]: 101%
Activity [6]: 45%
Activity [7]: 76%
Activity [8]: 94%
Activity [9]: 94%
Activity [10]: 96%
Activity [11]: 91%
Activity [12]: 96%
Activity [13]: 95%
Activity [14]: 96%
Activity [15]: 52%
Activity [16]: 95%
Activity [17]: 36%
Activity [18]: 52%
Activity [20]: 96%
Activity [21]: 87%
Activity [22]: 101%
Activity [23]: 74%
Activity [24]: 97%
Activity [25]: 53%
Activity [26]: 87%
Activity [27]: 96%
Activity [28]: 95%
Activity [29]: 91%
Activity [30]: 103%
Activity [31]: 58%
Compound: CCc1ccc(-c2ccc3c(c2)-c2[nH]ncc2S(=O)(=O)N3C)cc1
Activity [19]: 97%
